pIC50: −log10 of the molar value.
Legend:
[1] = Pharmacokinetic parameter Varea in dog was reported in Cassette dosage; type: ADME, organism-based, Canis lupus familiaris; conditions: in vivo, read-out: Varea
Procedure, shortened: (§1)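 Dog cassette: the set of compounds was given intravenously into the femoral vein to a beagle dog at 0.2 mg/kg body weight per compound. Jugular blood was sampled from 5 min to 24 h postdose. Plasma was prepared by solid phase extraction, then analysed by HPLC with single ion monitoring MS using 0.1% formic acid in water:methanol (70:30).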

[2] = Half life time in dog was reported in cassette dosage; type: ADME, organism-based, Canis lupus familiaris; conditions: in vivo; procedure, shortened: as §1
[3] = Pharmacokinetic parameter clearance in dog was reported in Cassette dosage; type: ADME, organism-based, Canis lupus familiaris; conditions: plasma, read-out: Clp; procedure, shortened: as §1
[4] = Half life time in dog was reported in Discrete dosage; type: ADME, organism-based, Canis lupus familiaris; conditions: in vivo
[5] = Pharmacokinetic parameter Varea in dog was reported in Discrete dosage; type: ADME, organism-based, Canis lupus familiaris; conditions: in vivo, read-out: Varea
[6] = Pharmacokinetic parameter clearance in dog was reported in Discrete dosage; type: ADME, organism-based, Canis lupus familiaris; conditions: plasma, read-out: Clp
[7] = Pharmacokinetic parameter Cmax was reported after in rat oral administration; type: ADME, organism-based; set-up: route oral; conditions: in vivo
Procedure, shortened: (§2)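 Rats were dosed with the hydrochloride salt at 2 mg/kg intravenously and orally. Plasma pharmacokinetic parameters were derived from each route, and F was taken from the oral versus intravenous exposure. Some rat data were normalized from a 2.4 to a 2 mg/kg dose.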

[8] = pharmacokinetic parameter volume of distribution (Vd) was reported in dog after intravenous administration; type: ADME, organism-based, Canis lupus familiaris; conditions: in vivo, read-out: Vd area
[9] = Oral bioavailability in dog; type: ADME, organism-based, Canis lupus familiaris; conditions: in vivo
[10] = Pharmacokinetic parameter Cmax was reported after in dog oral administration; type: ADME, organism-based, Canis lupus familiaris; set-up: route oral; conditions: in vivo
[11] = target: Serine protease 1 (Homo sapiens, UniProt P07477); assay: The compound was evaluated for its inhibitory activity against trypsin using selectivity assay
[12] = system: Rattus norvegicus; assay: pharmacokinetic parameter area under the curve (AUC) was reported in rat after intravenous administration; type: ADME, organism-based; conditions: in vivo; procedure, shortened: as §2
[13] = Pharmacokinetic parameter Tmax was reported in dog after oral administration; type: ADME, organism-based, Canis lupus familiaris; conditions: in vivo
[14] = system: Rattus norvegicus; assay: pharmacokinetic parameter area under the curve (AUC) was reported in rat after oral administration; type: ADME, organism-based; conditions: in vivo; procedure, shortened: as §2
[15] = target: T1, Cathepsin G (Homo sapiens, UniProt P08311); assay: The compound was evaluated for its inhibitory activity against cathepsin G using selectivity assay
T1 sequence (P08311 whole entry): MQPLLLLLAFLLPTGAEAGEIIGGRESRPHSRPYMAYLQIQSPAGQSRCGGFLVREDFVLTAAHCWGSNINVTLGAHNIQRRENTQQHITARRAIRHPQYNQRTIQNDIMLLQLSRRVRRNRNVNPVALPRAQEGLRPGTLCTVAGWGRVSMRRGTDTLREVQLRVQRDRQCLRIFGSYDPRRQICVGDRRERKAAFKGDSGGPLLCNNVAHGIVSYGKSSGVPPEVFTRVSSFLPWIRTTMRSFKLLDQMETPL

[16] = half life was reported in dog after oral administration; type: ADME, organism-based, Canis lupus familiaris; conditions: in vivo
[17] = target: Chymotrypsinogen A (Bos taurus, UniProt P00766); assay: The compound was evaluated for its inhibitory activity against Chymotrypsinogen using selectivity assay
Procedure, shortened: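 Selectivity counter-screen against chymotrypsin, run essentially per an earlier published protocol; inhibitor preincubated with enzyme for 15 min before activity read-out.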

[18] = Oral bioavailability in rat; type: ADME, organism-based; conditions: in vivo; procedure, shortened: as §2
[19] = system: Canis familiaris; assay: pharmacokinetic parameter area under the curve (AUC) was reported in dog after intravenous administration; type: ADME, organism-based, Canis lupus familiaris; conditions: in vivo
[20] = system: Canis familiaris; assay: pharmacokinetic parameter area under the curve (AUC) was reported in dog after oral administration; type: ADME, organism-based, Canis lupus familiaris; conditions: in vivo
[21] = Pharmacokinetic parameter Tmax was reported in rat after intravenous administration; type: ADME, organism-based; conditions: in vivo; procedure, shortened: as §2
[22] = Pharmacokinetic parameter Tmax was reported in rat after oral administration; type: ADME, organism-based; conditions: in vivo; procedure, shortened: as §2
[23] = target: T2, Neutrophil elastase (Homo sapiens) (UniProt P08246); conditions: Canis lupus familiaris; 2 mg/kg
T2 sequence (whole entry): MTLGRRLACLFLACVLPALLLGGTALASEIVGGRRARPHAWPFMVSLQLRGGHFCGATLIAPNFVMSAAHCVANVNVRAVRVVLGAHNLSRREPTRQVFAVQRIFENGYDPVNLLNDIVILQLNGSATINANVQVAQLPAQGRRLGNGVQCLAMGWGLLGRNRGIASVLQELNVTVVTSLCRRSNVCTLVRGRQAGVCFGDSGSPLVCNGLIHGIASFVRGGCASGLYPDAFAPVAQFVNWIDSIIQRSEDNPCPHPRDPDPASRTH

[24] = target: T2, Neutrophil elastase (Homo sapiens); conditions: Canis lupus familiaris; Blood; 2 mg/kg
[25] = target: T2, Neutrophil elastase (Homo sapiens)
[26] = half life was reported in rat after intravenous administration; type: ADME, organism-based; conditions: in vivo; procedure, shortened: as §2
[27] = half life was reported in rat after oral administration; type: ADME, organism-based; conditions: in vivo; procedure, shortened: as §2
[28] = pharmacokinetic parameter volume of distribution (Vd) was reported in rat after intravenous administration; type: ADME, organism-based; conditions: in vivo, read-out: Vd area; procedure, shortened: as §2
[29] = half life was reported in dog after intravenous administration; type: ADME, organism-based, Canis lupus familiaris; conditions: in vivo
[30] = target: T2, Neutrophil elastase (Homo sapiens); conditions: Canis lupus familiaris; Blood; 2 mg/kg; remark: listed apart in the source
[31] = Pharmacokinetic parameter Tmax was reported in dog after intravenous administration; type: ADME, organism-based, Canis lupus familiaris; conditions: in vivo

Sequence of Serine protease 1 (P07477 whole entry): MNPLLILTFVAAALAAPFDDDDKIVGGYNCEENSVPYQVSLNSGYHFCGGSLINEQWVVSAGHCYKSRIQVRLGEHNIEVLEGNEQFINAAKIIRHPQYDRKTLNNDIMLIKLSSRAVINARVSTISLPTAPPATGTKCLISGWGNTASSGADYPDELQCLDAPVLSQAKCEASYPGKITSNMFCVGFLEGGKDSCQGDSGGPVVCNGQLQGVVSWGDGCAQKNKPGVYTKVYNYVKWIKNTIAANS

Vd [1] [L/kg] | half-life [2] [min] | clearance [3] [mL/min/kg] | half-life [4] [min] | Vd [5] [L/kg] | clearance [6] [mL/min/kg] | Cmax [7] [ng/mL] | Vd [8] [L/kg] | bioavailability [9] [%] | Cmax [10] [ng/mL] | pIC50 [11] | AUC [12] [ng·h/mL] | Tmax [13] [min] | AUC [14] [ng·h/mL] | pIC50 [15] | half-life [16] [min] | bioavailability [18] [%] | AUC [19] [ng·h/mL] | AUC [20] [ng·h/mL] | Tmax [21] [min] | further results | SMILES
4.4 | 18 | 176 |  |  |  |  |  |  |  |  |  |  |  |  |  |  |  |  |  |  | CC(C)[C@@H]1C(=O)N(S(C)(=O)=O)[C@@H]2CCN(C(=O)c3ccc(CN(C)C(C)C)c(Br)c3)[C@H]21
4.3 | 30 | 97 | 30 | 3.8 | 94 |  |  |  |  |  |  |  |  |  |  |  |  |  |  |  | CC(C)C1C(=O)N(S(C)(=O)=O)C2CCN(C(=O)c3ccc(CNC4CC4)cc3)C12 (stereo unspecified)
4.8 | 60 | 53 |  |  |  |  |  |  |  |  |  |  |  |  |  |  |  |  |  |  | CC(C)C1C(=O)N(S(C)(=O)=O)C2CCN(C(=O)c3csc(CN4CCCC4)n3)C12 (stereo unspecified)
 |  |  |  |  |  | 135 | 1.9 | 120 | 205 | < 4.00 | 148 | 15 | 64 | < 4.00 | 24 | 43 | 220 | 147 | 1.8 | pIC50 [17]: 6.27; Tmax [22]: 15 min; inhibition [23]: 92%; inhibition [24]: 99%; k on [25]: 252000 M⁻¹ s⁻¹; half-life [26]: 18 min; half-life [27]: 24 min; Vd [28]: 5 L/kg; half-life [29]: 24 min | CC(C)[C@@H]1C(=O)N(S(C)(=O)=O)[C@@H]2CCN(C(=O)c3cnc(CNC4CC4)cn3)[C@H]21.Cl
 |  |  |  |  |  | 142 | 3.5 | 90 | 130 | < 4.00 | 482 | 54 | 217 | < 4.00 | 126 | 45 | 488 | 417 | 1.8 | pIC50 [17]: 4.51; Tmax [22]: 45 min; inhibition [23]: 92%; inhibition [24]: 99%; k on [25]: 6310 M⁻¹ s⁻¹; half-life [26]: 48 min; half-life [27]: 72 min; Vd [28]: 4.9 L/kg; half-life [29]: 108 min | CC(C)[C@@H]1C(=O)N(S(C)(=O)=O)[C@@H]2CCN(C(=O)C3CN(CC(C)(C)C)C3)[C@H]21.Cl
3.3 | 120 | 20 | 108 | 2.7 | 19 |  |  |  |  |  |  |  |  |  |  |  |  |  |  |  | CC(C)C1C(=O)N(S(C)(=O)=O)C2CCN(C(=O)/C=C/CN3CCCCC3)C12 (stereo unspecified)
2.5 | 60 | 28 | 54 | 2.9 | 40 |  |  |  |  |  |  |  |  |  |  |  |  |  |  |  | CC(C)[C@@H]1C(=O)N(S(C)(=O)=O)[C@@H]2CCN(C(=O)/C=C/CNC3CC3)[C@H]21
 |  |  |  |  |  | 232 | 3.5 | 100 | 152 | < 4.00 | 424 | 42 | 263 | < 4.00 | 96 | 60 | 405 | 430 | 3 | Tmax [22]: 30 min; inhibition [23]: 97%; k on [25]: 6630 M⁻¹ s⁻¹; half-life [26]: 66 min; half-life [27]: 48 min; inhibition [30]: 100%; Vd [28]: 7.5 L/kg; half-life [29]: 90 min | CC(C)[C@@H]1C(=O)N(S(C)(=O)=O)[C@@H]2CCN(C(=O)/C=C/CN3CCCCC3)[C@H]21.Cl
2.9 | 42 | 46 |  |  |  |  |  |  |  |  |  |  |  |  |  |  |  |  |  |  | CC(C)C1C(=O)N(S(C)(=O)=O)C2CCN(C(=O)c3ccc(CNC4CC4)nc3)C12 (stereo unspecified)
6.6 | 30 | 161 | 12 | 3.8 | 220 |  |  |  |  |  |  |  |  |  |  |  |  |  |  |  | CC(C)[C@@H]1C(=O)N(S(C)(=O)=O)[C@@H]2CCN(C(=O)c3ccc(CCN4CCCCC4)cc3)[C@H]21
7.6 | 42 | 134 | 12 | 3.5 | 197 |  |  |  |  |  |  |  |  |  |  |  |  |  |  |  | CCCN(C)Cc1ccc(C(=O)N2CCC3C2C(C(C)C)C(=O)N3S(C)(=O)=O)cc1 (stereo unspecified)
 |  |  |  |  |  | 147 | 3.4 | 100 | 138 | < 4.00 | 392 | 30 | 93 | < 4.00 | 84 | 24 | 286 | 308 | 1.8 | pIC50 [17]: 5.52; Tmax [31]: 1.8 min; Tmax [22]: 15 min; inhibition [23]: 100%; inhibition [24]: 100%; k on [25]: 30500 M⁻¹ s⁻¹; half-life [26]: 24 min; half-life [27]: 78 min; Vd [28]: 2.6 L/kg; half-life [29]: 60 min | CC(C)[C@@H]1C(=O)N(S(C)(=O)=O)[C@@H]2CCN(C(=O)c3coc(CN4CCCC4)n3)[C@H]21.Cl

— ChEMBL document CHEMBL1135761, “Discovery of further pyrrolidine trans-lactams as inhibitors of human neutrophil elastase (HNE) with potential as development candidates and the crystal structure of HNE complexed with an inhibitor (GW475151)” (J Med Chem, 2002)
